Test results from ChEMBL document CHEMBL2157863, “Synthesis and evaluation of novologues as C-terminal Hsp90 inhibitors with cytoprotective activity against sensory neuron glucotoxicity” (J Med Chem, 2012).
Calls of active or inactive are those of the source. The calls are words filed in the database; no cut-off is given here.

Columns and labels:
[1] = Cytoprotective activity against glucotoxicity in Sprague-Dawley rat DRG neurons assessed as cell viability by calcein-AM assay; format: functional; conditions: DRG neuron
Outline: (§1)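 Dorsal root ganglion neurons came from embryonic day 15–18 Sprague Dawley rats. They were trypsin-dissociated and grown on collagen in Neurobasal medium with 25 mM glucose, B-27 and 50 ng/ml NGF. Fluorodeoxyuridine and cytosine arabinoside were given for 2 days. On day 3, neurons received compound plus 20 mM excess glucose (45 mM total) for 4 h. Viability was read with 2 μM calcein AM, 30 min at 37°C, ex 485/em 520 nm, normalized to well protein.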

[2] = Cytoprotective activity against glucotoxicity in Sprague-Dawley rat DRG neurons assessed as cell viability at 1 uM by calcein-AM assay; format: functional; conditions: DRG neuron, read-out: Activity; outline: as §1
DRG neuron = test: Induction of HSP70 protein expression in Sprague-Dawley rat DRG neurons at 10 to 1000 nM; format: functional
Outline: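 Rat embryonic DRG neurons were preincubated overnight with 10–1000 nM compound or DMSO, then exposed to 4 h hyperglycemia. Hsp70 and β-actin were measured by immunoblot. Band intensity of Hsp70 was normalized to β-actin and expressed as fold of control.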

Nucleic Acid [3] = test: Activation of human HSP70 promoter transfected in rat 50B11 cells at 10 to 1000 nM after 16 hrs by luciferase reporter gene assay; format: cell-based
Outline: (§2)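 50B11 immortalized sensory neurons were grown in DMEM with 25 mM glucose, 10% FCS and 5 μg/ml blasticidin. They were lipofected with a luciferase reporter driven by the human Hsp70 promoter, which carries two heat shock elements. Cells were re-seeded after 24 h and exposed to compound for 16 h. Luciferase in lysates was normalized to total protein per well, with triplicate wells in at least three experiments.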

Nucleic Acid [4] = test: Activation of human HSP70 promoter transfected in rat 50B11 cells at 1 uM after 16 hrs by luciferase reporter gene assay; format: cell-based; outline: as §2
[5] = molecular target: T1, Heat shock protein HSP90 (Homo sapiens) (UniProt P07900+P08238); test: Inhibition of HSP90 in human MCF7 cells assessed as degradation of Her2 up to 5 uM after 24 hrs by immunoblot analysis; format: cell-based
Outline: (§3)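 MCF7 cells were exposed to compound for 24 h. Lysates were immunoblotted for the Hsp90 clients Her2, Raf and Akt, with β-actin as loading control. Geldanamycin at 500 nM served as the positive control for client degradation.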

[6] = molecular target: T1, Heat shock protein HSP90 (Homo sapiens); test: Inhibition of HSP90 in human MCF7 cells assessed as degradation of Akt up to 5 uM after 24 hrs by immunoblot analysis; format: cell-based; outline: as §3
[7] = Ratio of KU-32 ED50 to compound ED50 for cytoprotective activity against glucotoxicity in Sprague-Dawley rat DRG neurons; format: functional, DRG neuron
[8] = molecular target: T1, Heat shock protein HSP90 (Homo sapiens); test: Inhibition of HSP90 in human MCF7 cells assessed as degradation of Raf up to 5 uM after 24 hrs by immunoblot analysis; format: cell-based; outline: as §3

With `CO[C@@H]1[C@@H](O)[C@@H](O)[C@H](Oc2ccc(CCNC(C)=O)c(-c3cccc(C(F)(F)F)c3)c2)OC1(C)C` as the compound, how does the EC50 [1] read?
The EC50 was 188 nM.

And the viability at 1 µM [2]?
The viability at 1 µM was 83%.

Which viability at 1 µM [2] does the source give for `CO[C@@H]1[C@@H](O)[C@@H](O)[C@H](Oc2ccc(CCNC(C)=O)c(-c3ccncc3)c2)OC1(C)C` here?
Its viability at 1 µM is 81%.

With `CO[C@@H]1[C@@H](O)[C@@H](O)[C@H](Oc2ccc(CCNC(C)=O)c(-c3ccccc3Cl)c2)OC1(C)C` as the compound, how does the viability at 1 µM [2] read?
Its viability at 1 µM is 71%.

With `CO[C@@H]1[C@@H](O)[C@@H](O)[C@H](Oc2ccc(CCNC(C)=O)c(-c3cccc(CN4CCOCC4)c3)c2)OC1(C)C` as the compound, how does the viability at 1 µM [2] read?
Its viability at 1 µM is 83%.

Which viability at 1 µM [2] does the source give for `CO[C@@H]1[C@@H](O)[C@@H](O)[C@H](Oc2ccc(CCNC(C)=O)c(-c3ccc(C(F)(F)F)cc3)c2)OC1(C)C` here?
Its viability at 1 µM is 74%.

For `CO[C@@H]1[C@@H](O)[C@@H](O)[C@H](Oc2ccc(C3CC=CCC3NC(C)=O)c(-c3cccc(F)c3)c2)OC1(C)C` (mixture of isomers), which viability at 1 µM [2] is on record?
Its viability at 1 µM is 78%.

For `CO[C@@H]1[C@@H](O)[C@@H](O)[C@H](Oc2ccc(CCNC(C)=O)c(-c3ccccc3SC)c2)OC1(C)C`, which EC50 [1] is on record?
The EC50 was 384 nM.

And the viability at 1 µM [2]?
Its viability at 1 µM is 83%.

Which EC50 [1] does the source give for `CO[C@@H]1[C@@H](O)[C@@H](O)[C@H](Oc2ccc3cc(NC(C)=O)c(=O)oc3c2C)OC1(C)C` here?
The EC50 was 240 nM.

What about the Activity (DRG neuron) of the same compound?
The Activity was “Active”.

And the Activity (Nucleic Acid [3])?
The Activity was “Active”.

What about the viability at 1 µM [2] of the same compound?
Its viability at 1 µM is 86%.

Which viability at 1 µM [2] does the source give for `CO[C@@H]1[C@@H](O)[C@@H](O)[C@H](Oc2ccc(CCNC(C)=O)c(-c3ccc(F)cc3)c2)OC1(C)C` here?
The viability at 1 µM was 75%.

For `CO[C@@H]1[C@@H](O)[C@@H](O)[C@H](Oc2ccc(CCNC(C)=O)c(-c3cccc(Cl)c3)c2)OC1(C)C`, which viability at 1 µM [2] is on record?
The viability at 1 µM was 90%.

Which Activity (Nucleic Acid [4]) does the source give for `COc1ccccc1-c1cc(O[C@@H]2OC(C)(C)[C@H](OC)[C@@H](O)[C@H]2O)ccc1CCNC(C)=O` here?
The Activity was “Active”.

What about the viability at 1 µM [2] of the same compound?
Its viability at 1 µM is 92%.

What does the source list for `CO[C@@H]1[C@@H](O)[C@@H](O)[C@H](Oc2ccc(CCNC(C)=O)c(-c3ccc4c(c3)OCO4)c2)OC1(C)C`?
EC50 [1]: 18.4 nM; Activity (DRG neuron): inactive; Activity (Nucleic Acid [3]): inactive; viability at 1 µM [2]: 83%

For `COc1cccc(-c2cc(O[C@@H]3OC(C)(C)[C@H](OC)[C@@H](O)[C@H]3O)ccc2CCNC(C)=O)c1`, which viability at 1 µM [2] is on record?
Its viability at 1 µM is 78%.

Which viability at 1 µM [2] does the source give for `CO[C@@H]1[C@@H](O)[C@@H](O)[C@H](Oc2ccc(CCNC(C)=O)c(-c3ccc(O)cc3)c2)OC1(C)C` here?
Its viability at 1 µM is 67%.

For `CO[C@@H]1[C@@H](O)[C@@H](O)[C@H](Oc2ccc(CCNC(C)=O)c(-c3ccccc3)c2)OC1(C)C`, which viability at 1 µM [2] is on record?
Its viability at 1 µM is 76%.

Which viability at 1 µM [2] does the source give for `CO[C@@H]1[C@@H](O)[C@@H](O)[C@H](Oc2ccc(C3CC=CCC3NC(C)=O)c(-c3cccc(C(F)(F)F)c3)c2)OC1(C)C` (mixture of isomers) here?
The viability at 1 µM was 69%.

For `CO[C@@H]1[C@@H](O)[C@@H](O)[C@H](Oc2ccc(CCNC(C)=O)c(-c3cccnc3)c2)OC1(C)C`, which viability at 1 µM [2] is on record?
The viability at 1 µM was 61%.

With `CO[C@@H]1[C@@H](O)[C@@H](O)[C@H](Oc2ccc(CCNC(C)=O)c(-c3cccc(F)c3)c2)OC1(C)C` [CEMDOMESPIB] as the compound, how does the inhibition [5] read?
The inhibition was “inactive”.

What about the EC50 [1] of the same compound?
The EC50 was 13 nM.

What about the inhibition [6] of the same compound?
The inhibition was “inactive”.

And the Activity (DRG neuron)?
The Activity was “Active”.

And the “Ratio ED50” value [7]?
The value was 14.

And the inhibition [8]?
The inhibition was “inactive”.

And the Activity (Nucleic Acid [3])?
The Activity was “Active”.

What about the viability at 1 µM [2] of the same compound?
Its viability at 1 µM is 95%.

With `CO[C@@H]1[C@@H](O)[C@@H](O)[C@H](Oc2ccc(CCNC(C)=O)c(-c3cccc(C)c3)c2)OC1(C)C` as the compound, how does the viability at 1 µM [2] read?
The viability at 1 µM was 82%.
